Test results taken from ChEMBL document CHEMBL1143739, “SAR study of bicyclo[4.1.0]heptanes as melanin-concentrating hormone receptor R1 antagonists: taming hERG” (Bioorg Med Chem, 2007).

Key:
[1] = target: Melanin-concentrating hormone receptor 1 (Homo sapiens, UniProt Q99705); experiment: Displacement of [125I]MCH from MCHR1 expressed in CHO cells; assay type: cell-based
Procedure, shortened: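 Human MCH R1, CHO cell membranes (0.1 mg/mL) on SPA beads (1 mg/mL). Buffer: 25 mM HEPES, 10 mM MgCl2, 5 mM MnCl2, 0.1% BSA, pH 7.4. Incubation 2–4 h at room temperature, scintillation count. Ki by non-linear regression; mean ± range of two determinations, each in quadruplicate.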

hERG (KCNH2) [2] = target: T1, hERG (KCNH2) (Homo sapiens, UniProt Q12809); experiment: Inhibition of hERG expressed in CHO cells at 5 ug/mL by rubidium efflux assay; assay type: toxicity, cell-based; details: CHO cells that express hERG
T1 sequence (Q12809 whole entry): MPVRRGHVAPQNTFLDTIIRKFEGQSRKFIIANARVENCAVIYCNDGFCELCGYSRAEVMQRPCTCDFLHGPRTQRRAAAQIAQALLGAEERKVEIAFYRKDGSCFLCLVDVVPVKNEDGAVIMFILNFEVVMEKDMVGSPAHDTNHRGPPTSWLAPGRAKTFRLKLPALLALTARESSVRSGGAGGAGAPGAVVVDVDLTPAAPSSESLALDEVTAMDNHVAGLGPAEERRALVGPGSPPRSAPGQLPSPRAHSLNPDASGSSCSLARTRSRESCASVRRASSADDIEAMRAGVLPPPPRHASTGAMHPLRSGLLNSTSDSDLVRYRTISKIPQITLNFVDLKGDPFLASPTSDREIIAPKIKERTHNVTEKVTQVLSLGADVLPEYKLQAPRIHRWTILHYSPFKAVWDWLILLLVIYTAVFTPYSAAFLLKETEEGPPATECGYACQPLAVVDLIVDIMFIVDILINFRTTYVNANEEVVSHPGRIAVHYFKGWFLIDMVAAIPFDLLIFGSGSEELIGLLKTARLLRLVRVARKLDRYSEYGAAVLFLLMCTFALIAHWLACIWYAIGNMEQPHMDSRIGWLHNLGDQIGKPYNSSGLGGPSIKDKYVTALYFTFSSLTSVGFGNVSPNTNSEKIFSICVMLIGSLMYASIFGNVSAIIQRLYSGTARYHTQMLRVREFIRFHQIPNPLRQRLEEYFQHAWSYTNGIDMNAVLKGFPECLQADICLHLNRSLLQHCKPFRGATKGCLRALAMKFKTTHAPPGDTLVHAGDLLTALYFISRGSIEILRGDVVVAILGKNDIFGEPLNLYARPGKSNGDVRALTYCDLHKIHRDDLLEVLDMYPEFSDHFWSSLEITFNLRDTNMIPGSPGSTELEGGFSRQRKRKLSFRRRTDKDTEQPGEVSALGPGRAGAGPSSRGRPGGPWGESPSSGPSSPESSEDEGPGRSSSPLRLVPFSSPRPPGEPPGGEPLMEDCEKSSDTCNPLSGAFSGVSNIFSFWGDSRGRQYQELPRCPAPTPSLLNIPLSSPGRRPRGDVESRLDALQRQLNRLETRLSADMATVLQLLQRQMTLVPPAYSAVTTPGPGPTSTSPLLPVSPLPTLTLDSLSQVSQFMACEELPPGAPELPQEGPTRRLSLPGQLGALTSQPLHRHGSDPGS
Procedure, shortened: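 hERG-CHO cells plated 24 h, then loaded 3 h in HEPES-buffered saline with 5.4 mM RbCl. Compound added and equilibrated 30 min at 37 °C. Cells washed three times in Rb-free saline (5.4 mM KCl), then depolarized 5 min with 45.4 mM KCl.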

hERG (KCNH2) [3] = target: T1, hERG (KCNH2); experiment: Inhibition of hERG expressed in CHO cells at […] by rubidium efflux assay; assay type: toxicity, cell-based; details: CHO cells that express hERG

Chain of Melanin-concentrating hormone receptor 1 (Q99705 whole entry): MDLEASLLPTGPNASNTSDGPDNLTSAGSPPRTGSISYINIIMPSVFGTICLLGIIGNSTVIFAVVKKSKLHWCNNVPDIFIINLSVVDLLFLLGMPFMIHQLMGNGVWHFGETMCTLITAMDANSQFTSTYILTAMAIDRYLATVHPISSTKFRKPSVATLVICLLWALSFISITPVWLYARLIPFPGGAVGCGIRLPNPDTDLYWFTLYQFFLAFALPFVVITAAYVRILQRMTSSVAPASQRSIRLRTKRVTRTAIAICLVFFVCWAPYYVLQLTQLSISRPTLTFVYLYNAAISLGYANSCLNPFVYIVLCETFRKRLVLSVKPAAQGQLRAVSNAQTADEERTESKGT

| Compound | Ki [1] | inhibition at 5 ug/mL (hERG (KCNH2) [2]) | inhibition at […] (hERG (KCNH2) [3]) |
| --- | --- | --- | --- |
| N#Cc1cccc([C@]23CC[C@@H](N(CCN4CC[C@@H](O)C4)C(=O)Nc4ccc(F)cc4)CC2C3)c1 (stereo partly drawn) | 0.054 µM | – | – |
| N#Cc1cccc([C@]23CC[C@@H](N(CCN4CC[C@@H](O)C4)C(=O)Nc4ccc5c(c4)OCO5)CC2C3)c1 (stereo partly drawn) | 0.134 µM | – | – |
| CC(=O)N1CCC(CN(C(=O)Nc2ccc(F)c(Cl)c2)[C@@H]2CC[C@]3(c4cccc(C#N)c4)CC3C2)CC1 (stereo partly drawn) | 0.312 µM | 37% | 32% |
| CC(=O)NCc1cccc([C@]23CC[C@@H](N(CCN(C(C)C)C(C)C)C(=O)Nc4ccc(F)c(Cl)c4)CC2C3)c1 (stereo partly drawn) | 0.031 µM | 78% | 62% |
| N#Cc1cccc(NC(=O)N(CCN2CC[C@@H](O)C2)[C@@H]2CC[C@]3(c4cccc(C#N)c4)CC3C2)c1 (stereo partly drawn) | 0.092 µM | – | – |
| O=C(Nc1ccc(F)c(Cl)c1)N(CCN1CCCC1)C1CC=C(c2cc3ccccc3o2)CC1 (stereo not drawn) | 0.316 µM | – | – |
| CN(C)Cc1ncc(C2=CCC(N(CCN3CCCC3)C(=O)Nc3ccc(F)c(Cl)c3)CC2)s1 (stereo not drawn) | 0.648 µM | – | – |
| COC(=O)c1cccc([C@]23CC[C@@H](N(CCN(C(C)C)C(C)C)C(=O)Nc4ccc(F)c(F)c4)CC2C3)c1 (stereo partly drawn) | – | 85% | 57% |
| O=C(Nc1ccc(F)c(Cl)c1)N(CCN1CCCC1)C1CC=C(c2ccco2)CC1 (stereo not drawn) | 0.117 µM | – | – |
| CC(C)N(CCN(C(=O)Nc1ccc(F)c(Cl)c1)[C@@H]1CC[C@]2(c3cccc(C(N)=O)c3)CC2C1)C(C)C (stereo partly drawn) | 0.142 µM | 44% | 21% |
| N#Cc1cccc([C@]23CC[C@@H](N(CCN4CC[C@@H](O)C4)C(=O)Nc4cccc(Br)c4)CC2C3)c1 (stereo partly drawn) | 0.034 µM | – | – |
| N#Cc1cccc([C@]23CC[C@@H](N(CCN4CC[C@@H](O)C4)C(=O)NC4CCCCC4)CC2C3)c1 (stereo partly drawn) | 2.21 µM | – | – |
| N#Cc1cccc([C@]23CC[C@@H](N(CCN4CCOCC4)C(=O)Nc4ccc(F)c(Cl)c4)CC2C3)c1 (stereo partly drawn) | 0.053 µM | – | – |
| CS(=O)(=O)N1CCC(CCN(C(=O)Nc2ccc(F)c(C(F)(F)F)c2)[C@@H]2CC[C@]3(c4cccc(C#N)c4)CC3C2)CC1 (stereo partly drawn) | 0.08 µM | 20% | 18% |
| N#Cc1cccc([C@]23CC[C@@H](N(CCN4CC[C@@H](O)C4)C(=O)Nc4ccccc4)CC2C3)c1 (stereo partly drawn) | 0.132 µM | – | – |
| Cc1cc(C)cc(NC(=O)N(CCN2CC[C@@H](O)C2)[C@@H]2CC[C@]3(c4cccc(C#N)c4)CC3C2)c1 (stereo partly drawn) | 0.539 µM | – | – |
| N#Cc1cccc([C@]23CC[C@@H](N(CC4CCN(C5CCOCC5)CC4)C(=O)Nc4ccc(F)c(Cl)c4)CC2C3)c1 (stereo partly drawn) | – | 91% | 75% |
| CS(=O)(=O)N1CCCC(CN(C(=O)Nc2ccc(F)c(Cl)c2)[C@@H]2CC[C@]3(c4cccc(C#N)c4)CC3C2)C1 (stereo partly drawn) | 0.211 µM | 9% | 3% |

| Compound | Ki [1] | inhibition at 5 ug/mL (hERG (KCNH2) [2]) | inhibition at […] (hERG (KCNH2) [3]) |
| --- | --- | --- | --- |
| CC(C)N(CCN(C(=O)Nc1ccc(F)c(F)c1)[C@@H]1CC[C@]2(c3ccccc3)CC2C1)C(C)C (stereo partly drawn) | 0.092 µM | – | – |
| CNC(=O)N1CCC(CN(C(=O)Nc2ccc(F)c(C(F)(F)F)c2)[C@@H]2CC[C@]3(c4cccc(C#N)c4)CC3C2)CC1 (stereo partly drawn) | 0.181 µM | 18% | 14% |
| CCN(CC)Cc1cccc([C@]23CC[C@@H](N(CCN(C(C)C)C(C)C)C(=O)Nc4ccc(F)c(Cl)c4)CC2C3)c1 (stereo partly drawn) | 0.046 µM | 30% | 15% |
| O=Cc1ccc(C2=CCC(N(CCN3CCCC3)C(=O)Nc3ccc(F)c(Cl)c3)CC2)o1 (stereo not drawn) | 0.051 µM | 47% | – |
| Cc1ccc(C2=CCC(N(CCN3CCCC3)C(=O)Nc3ccc(F)c(Cl)c3)CC2)s1 (stereo not drawn) | 0.085 µM | 12% | – |
| N#Cc1cccc([C@]23CC[C@@H](N(CCN4CC[C@@H](O)C4)C(=O)Nc4ccccc4F)CC2C3)c1 (stereo partly drawn) | 1.88 µM | – | – |
| CC(C)N(CCN(C(=O)Nc1ccc(F)c(Cl)c1)[C@@H]1CC[C@]2(c3cccc(CO)c3)CC2C1)C(C)C (stereo partly drawn) | 0.048 µM | 67% | 43% |
| CS(=O)(=O)N1CCC[C@H]1CN(C(=O)Nc1ccc(F)c(Cl)c1)[C@@H]1CC[C@]2(c3cccc(C#N)c3)CC2C1 (stereo partly drawn) | 0.559 µM | 13% | 32% |
| CCO/N=C/c1cccc([C@]23CC[C@@H](N(CCN(C(C)C)C(C)C)C(=O)Nc4ccc(F)c(Cl)c4)CC2C3)c1 (stereo partly drawn) | 0.029 µM | – | – |
| CS(=O)(=O)N1CCCCC1CN(C(=O)Nc1ccc(F)c(Cl)c1)[C@@H]1CC[C@]2(c3cccc(C#N)c3)CC2C1 (stereo partly drawn) | 0.295 µM | 3% | 31% |
| CC(C)N(CCN(C(=O)Nc1ccc(F)c(Cl)c1)[C@@H]1CC[C@]2(c3cccc(CN4CCN(C)CC4)c3)CC2C1)C(C)C (stereo partly drawn) | 0.054 µM | 13% | 10% |
| O=C(Nc1ccc(F)c(Cl)c1)N(CCN1CCCC1)C1CC=C(c2ccc[nH]2)CC1 (stereo not drawn) | 1.97 µM | – | – |
| O=C(Nc1ccc(F)c(Cl)c1)N(CCN1CCCC1)C1CC=C(c2cncnc2)CC1 (stereo not drawn) | 0.147 µM | 85% | – |
| N#Cc1ncc(C2=CCC(N(CCN3CCCC3)C(=O)Nc3ccc(F)c(Cl)c3)CC2)s1 (stereo not drawn) | 0.057 µM | – | – |
| Cc1ccc(NC(=O)N(CCN2CC[C@@H](O)C2)[C@@H]2CC[C@]3(c4cccc(C#N)c4)CC3C2)cc1F (stereo partly drawn) | 0.048 µM | – | – |
| N#Cc1cccc([C@]23CC[C@@H](N(CCN4CC[C@@H](O)C4)C(=O)Nc4cccc([N+](=O)[O-])c4)CC2C3)c1 (stereo partly drawn) | 0.06 µM | – | – |
| COc1cccc(NC(=O)N(CCN2CC[C@@H](O)C2)[C@@H]2CC[C@]3(c4cccc(C#N)c4)CC3C2)c1 (stereo partly drawn) | 0.373 µM | – | – |

Continued, in another order:

| Ki [1] | Compound | inhibition at 5 ug/mL (hERG (KCNH2) [2]) | inhibition at […] (hERG (KCNH2) [3]) |
| --- | --- | --- | --- |
| 0.0027 µM | CC(C)N(CCN(C(=O)Nc1cccc([N+](=O)[O-])c1)[C@@H]1CC[C@]2(c3cccc(C#N)c3)CC2C1)C(C)C (stereo partly drawn) | – | – |
| 0.021 µM | CCS(=O)(=O)N1CCC(CN(C(=O)Nc2ccc(F)c(F)c2)[C@@H]2CC[C@]3(c4cccc(C#N)c4)CC3C2)CC1 (stereo partly drawn) | 59% | 25% |
| 0.0023 µM | CC(C)N(CCN(C(=O)Nc1ccc(F)c(Cl)c1)[C@@H]1CC[C@]2(c3cccc(CN)c3)CC2C1)C(C)C (stereo partly drawn) | 32% | 22% |
| 0.02 µM | N#Cc1cccc([C@]23CC[C@@H](N(CCN4CC[C@@H](O)C4)C(=O)Nc4cccc(F)c4)CC2C3)c1 (stereo partly drawn) | – | – |
| 0.0054 µM | CS(=O)(=O)N1CCC(CN(C(=O)Nc2ccc(F)c(F)c2)[C@@H]2CC[C@]3(c4cccc(C#N)c4)CC3C2)CC1 (stereo partly drawn) | 34% | 15% |
| 0.021 µM | CC(C)N(CCN(C(=O)Nc1ccc(F)c(Cl)c1)[C@@H]1CC[C@]2(c3cccc(CN4CC[C@H](O)C4)c3)CC2C1)C(C)C (stereo partly drawn) | -1% | -4% |
| 0.0057 µM | CC(C)N(CCN(C(=O)Nc1cccc(Br)c1)[C@@H]1CC[C@]2(c3cccc(C#N)c3)CC2C1)C(C)C (stereo partly drawn) | – | – |
| 0.022 µM | N#Cc1cccc([C@]23CC[C@@H](N(CCN4CCC(O)CC4)C(=O)Nc4ccc(F)c(Cl)c4)CC2C3)c1 (stereo partly drawn) | – | – |
| 0.0045 µM | CC(C)N(CCN(C(=O)Nc1cc(F)cc(F)c1)[C@@H]1CC[C@]2(c3cccc(C#N)c3)CC2C1)C(C)C (stereo partly drawn) | – | – |
| 0.016 µM | CC1CCCN1CCN(C(=O)Nc1ccc(F)c(Cl)c1)[C@@H]1CC[C@]2(c3cccc(C#N)c3)CC2C1 (stereo partly drawn) | – | – |
| 0.0076 µM | CC(C)N(CCN(C(=O)Nc1cccc(C#N)c1)[C@@H]1CC[C@]2(c3cccc(C#N)c3)CC2C1)C(C)C (stereo partly drawn) | – | – |
| 0.0021 µM | CC(C)N(CCN(C(=O)Nc1cccc(F)c1)[C@@H]1CC[C@]2(c3cccc(C#N)c3)CC2C1)C(C)C (stereo partly drawn) | – | – |
| 0.002 µM | CC(C)N(CCN(C(=O)Nc1cc(Cl)nc(Cl)c1)[C@@H]1CC[C@]2(c3cccc(C#N)c3)CC2C1)C(C)C (stereo in doubt; 6j) | – | – |
| 0.023 µM | CC(=O)NC1CCN(CCN(C(=O)Nc2ccc(F)c(Cl)c2)[C@@H]2CC[C@]3(c4cccc(C#N)c4)CC3C2)C1 (stereo partly drawn) | – | – |
| 0.02 µM | N#Cc1cccc([C@]23CC[C@@H](N(CCN4CC[C@@H](O)C4)C(=O)Nc4ccc(F)c(F)c4)CC2C3)c1 (stereo partly drawn) | – | – |
| 0.0072 µM | CS(=O)(=O)N1CCC(CN(C(=O)Nc2ccc(F)c(Cl)c2)[C@@H]2CC[C@]3(c4cccc(C#N)c4)CC3C2)CC1 (stereo partly drawn) | 24% | 6% |
| 0.027 µM | N#Cc1cccc([C@]23CC[C@@H](N(CCN4CC[C@@H](O)C4)C(=O)Nc4cccc(Cl)c4)CC2C3)c1 (stereo partly drawn) | – | – |
| 0.011 µM | CCN(CCO)CCN(C(=O)Nc1ccc(F)c(Cl)c1)[C@@H]1CC[C@]2(c3cccc(C#N)c3)CC2C1 (stereo partly drawn) | – | – |
| 0.0078 µM | CC(C)N(CCN(C(=O)Nc1ccc(F)c(F)c1)[C@@H]1CC[C@]2(c3cccc(Br)c3)CC2C1)C(C)C (stereo partly drawn) | – | – |
| 0.0028 µM | CC(C)N(CCN(C(=O)Nc1ccc(F)c(F)c1)[C@@H]1CC[C@]2(c3cccc(C#N)c3)CC2C1)C(C)C (stereo partly drawn) | – | – |
| 0.0097 µM | CS(=O)(=O)N1CCC(CN(C(=O)Nc2cccc(F)c2)[C@@H]2CC[C@]3(c4cccc(C#N)c4)CC3C2)CC1 (stereo partly drawn) | 47% | 25% |
| 0.0104 µM | CC(C)N(CCN(C(=O)Nc1ccc(F)cc1)[C@@H]1CC[C@]2(c3cccc(C#N)c3)CC2C1)C(C)C (stereo partly drawn) | – | – |
| 0.015 µM | N#Cc1cccc([C@]23CC[C@@H](N(CCN4CC[C@@H](O)C4)C(=O)Nc4cc(F)cc(F)c4)CC2C3)c1 (stereo partly drawn) | – | – |
| 0.015 µM | N#Cc1cccc([C@]23CC[C@@H](N(CCN4CCCCCC4)C(=O)Nc4ccc(F)c(Cl)c4)CC2C3)c1 (stereo partly drawn) | – | – |
| 0.0024 µM | CC(C)N(CCN(C(=O)Nc1cc(Cl)nc(Cl)c1)[C@@H]1CC[C@]2(c3cccc(C#N)c3)CC2C1)C(C)C (stereo in doubt; 13) | 59% | – |
| 0.006 µM | CC(C)N(CCN(C(=O)Nc1cccc(Cl)c1)[C@@H]1CC[C@]2(c3cccc(C#N)c3)CC2C1)C(C)C (stereo partly drawn) | – | – |
| 0.015 µM | CC1CCCCN1CCN(C(=O)Nc1ccc(F)c(Cl)c1)[C@@H]1CC[C@]2(c3cccc(C#N)c3)CC2C1 (stereo partly drawn) | – | – |
| 0.015 µM | N#Cc1cccc([C@]23CC[C@@H](N(CCN4CCCC(CO)C4)C(=O)Nc4ccc(F)c(Cl)c4)CC2C3)c1 (stereo partly drawn) | – | – |
